Wee1 degr inh: human Wee1 degradation inhibition, primary screen. P30291. HeLa Luc-Wee1K328M stability, luciferase luminescence; 100% = proteasome inhibitor MG132 effect. reporter increase, % at 5 µM. hit rate 1.2% among 220,000. AID 1321;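 active means activation above the mean of all tested compounds plus 3 SD, set per screening run, cut at about 8.8% in these data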;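 further: cells exposed to compound for 20 h before luminescence read; 0% = DMSO alone and 100% = MG132 at 30 µM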
Target sequence (P30291 whole entry K328M): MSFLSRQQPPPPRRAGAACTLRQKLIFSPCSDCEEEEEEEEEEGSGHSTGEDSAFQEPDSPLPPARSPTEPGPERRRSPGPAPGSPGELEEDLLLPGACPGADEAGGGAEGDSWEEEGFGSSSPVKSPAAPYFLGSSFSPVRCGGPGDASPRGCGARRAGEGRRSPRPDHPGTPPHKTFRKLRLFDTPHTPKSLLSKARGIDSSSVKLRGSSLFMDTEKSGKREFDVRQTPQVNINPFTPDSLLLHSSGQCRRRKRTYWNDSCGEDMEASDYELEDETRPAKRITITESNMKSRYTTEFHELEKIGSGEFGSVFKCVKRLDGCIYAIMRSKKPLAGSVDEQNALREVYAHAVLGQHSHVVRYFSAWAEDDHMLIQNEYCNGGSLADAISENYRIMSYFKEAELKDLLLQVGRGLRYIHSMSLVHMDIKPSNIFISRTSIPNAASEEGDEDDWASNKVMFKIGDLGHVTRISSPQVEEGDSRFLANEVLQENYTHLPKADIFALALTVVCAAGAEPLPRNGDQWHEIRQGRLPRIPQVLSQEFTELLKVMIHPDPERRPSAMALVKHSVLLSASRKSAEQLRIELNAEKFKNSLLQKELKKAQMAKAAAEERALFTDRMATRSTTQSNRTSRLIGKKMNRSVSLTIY
Insulin prom up: MIN6 insulin promoter up-regulation; hit rate 0.3% among 190,000; MIN6 insulin promoter-GFP reporter, high-content imaging; active compounds read high; z-score at 5 µM;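 active means z-score above 3 at 5 µM with at least 500 cells counted in the well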
bCat nuc transl: beta-catenin nuclear translocation modulation. HeLa beta-catenin nuclear translocation, immunofluorescence imaging. nuclear translocation activity, % at 5 µM. AID 1665. hit rate 0.3% among 190,000;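 active means nuclear translocation activity above 50% at 5 µM, with a well cell count of 50 or more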;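 further: per-cell ratio of nuclear to cytoplasmic median beta-catenin stain intensity; plate controls were DMSO negative control for no effect and GSK-3 inhibitor IX positive control for full effect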
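Test system: HeLa cells, endogenous beta-catenin; Compound: single 5 µM dose plus 0.02–20 µM confirmation series; Times: compound exposure 24 h at 37°C; Signal: fluorescence imaging of beta-catenin antibody stain plus DAPI; Read-out: % activation, nuclear-to-cytoplasmic median beta-catenin signal ratio per cell.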
MT stabilizer: stabilizes microtubules in HeLa cells; HeLa tubulin immunostaining HCS, 24 h; share of cells brighter than vehicle mean+2SD; % tubulin-high responders, % at 10 µM; hit rate 0.83% among 200,000; AID 2205;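 active means plate Z-score above 3 for both tubulin-high and condensed-nucleus cell shares, with cell loss under 80%, at 10 µM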;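 further: anti alpha tubulin signal scored within the nucleus-defined area of each cell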
Autophagy mod: alters autophagy in cells | MEF GFP-LC3 puncta imaging; test concentration mostly 10 µM | AID 463193 | calls only at 10 µM (by protocol) | hit rate 0.98% among 190,000;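 active means percentage of spot-positive cells more than 3 SD above its plate mean, without a fluorescence outlier flag or 80% toxicity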;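 further: spot-positive cell cutoff set from DMSO-treated cells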
Wee1 degr conf: confirmation of human Wee1 degradation inhibitors. HeLa Luc-Wee1K328M degradation, luminescence; vehicle 0%, proteasome-blocked wells 100%. hit rate 4% among 1,100. activation, % at 5 µM. shares compounds with Wee1 degr inh. AID 1410; in the data active means activation above about 8.9%
An asterisk follows results filed as active; i = inactive; · = no result given. An excerpt weighted towards active compounds, which were near 2.9% of everything screened.

SMILES | Wee1 degr inh | Insulin prom up | bCat nuc transl | MT stabilizer | Autophagy mod | Wee1 degr conf
CCCCN(CC)CCCNC(=S)Nc1ccc2nc3n(c(=O)c2c1)CCCCC3 | -2.7 | 0.77 | -0.4 | 5.2 | i | ·
COC(=O)C1=C(C)NC(=S)NC1/C=C/c1ccccc1 (stereo not given) | 0.9 | -0.47 | -3.2 | 2.0 | i | ·
CCCCc1c(C)nc(Nc2ccc(OC)cc2)[nH]c1=O | 18.5* | 1.05 | 2.6 | 1.9 | i | -1.4
c1ccc2[nH]c(NN=C3CCCCCC3)nc2c1 | 17.3* | 0.66 | 1.6 | 3.6 | i | 3.0
O=C(Nc1ncc(Cc2ccccc2)s1)C1CCCO1 (stereo not given) | 11.0* | -0.41 | -0.1 | 5.9 | · | 0.2
CCc1[nH]nc2c1C1(CCN(C(=O)OCc3ccccc3)CC1)C(C#N)=C(N)O2 | 16.2* | · | 2.3 | 2.9 | i | 2.0
CCn1c(SCC(=O)N/N=C(/C)c2ccncc2)nc2ccccc21 | 14.7* | -0.57 | 0.6 | · | · | 6.3
COc1ccc(S(=O)(=O)N2CCCC2C(=O)Nc2ccc(C)cc2)cc1 (stereo not given) | -1.0 | -0.11 | 0.3 | 1.6 | i | ·
COc1ccccc1-c1nnc(SCC(=O)N2CCC(C)CC2)o1 | -2.2 | -1.03 | -5.2 | 3.4 | i | ·
O=C(O)c1ccc[nH]c1=S | -1.2 | 0.72 | -0.9 | · | · | ·
CCCOC(=O)c1c(-c2ccc(C)cc2C)csc1NC(=O)C1C2CCC(O2)C1C(=O)O (stereo not given) | 0.0 | 0.06 | -2.3 | 1.7 | i | ·
O=C(COC(=O)c1cc(=O)c2ccccc2o1)NC1CCCCC1 | 16.8* | -0.59 | 0.1 | 2.4 | i | 2.6
COC(=O)c1c(NC(=O)CN2C(=O)C(=O)N(CC(C)C)C2=O)sc2c1CCCCC2 | 2.7 | 0.57 | -0.4 | 5.4 | i | ·
Cc1cc(NC(=O)c2ccccc2F)nc2c1c(=O)oc1ccccc12 | -2.0 | -0.6 | -0.7 | 3.6 | i | ·
O=C(O)CCN1CC2([N+](=O)[O-])CC=C(OCCO)C([N+](=O)[O-])(C1)C2 (stereo not given) | -1.8 | · | -0.3 | 4.4 | i | ·
CCCCN(C(=O)c1ccc2c(c1)OCO2)c1ccccc1 | 13.8* | -0.55 | 2.2 | 2.7 | i | -0.2
CCOC(=O)C1=C(O)C(=O)N(Cc2ccc(C(C)(C)C)cc2)CC1 | 13.8* | -0.8 | -0.7 | 1.4 | i | 1.3
Cc1nc(-c2ccccc2)sc1-c1ccnn1C | 17.5* | -0.41 | -2.3 | 3.2 | i | 4.9
Cc1ccc(C)c(S(=O)(=O)Nc2nc(C)c(C(=O)Nc3ccccc3)s2)c1 | 13.6* | 1.11 | -1.7 | 3.1 | i | 2.2
CCOC(=O)c1sc(NC(=S)NC(=O)c2ccccc2Cl)c(C(=O)OCC)c1C | -1.3 | -0.21 | 1.0 | 5.4 | i | ·
S=C(NCCN1CCOCC1)Nc1cccc(Cl)c1 | 15.0* | -0.01 | · | 4.2 | i | -1.0
S=C(Nc1cccc(Cl)c1)N1CCN(Cc2ccccc2)CC1 | 11.1* | -0.9 | 3.2 | 2.0 | i | 4.5
O=C(CCNS(=O)(=O)c1cccs1)N1CCc2ccccc2C1 | 18.8* | -0.08 | -1.2 | 1.4 | i | 1.4
O=C(Nc1ccc(F)cc1F)c1csc(-c2cccs2)n1 | 11.0* | -0.78 | 1.4 | 4.5 | i | 3.1
COc1cc(CO)cc(Br)c1OCc1cccnc1 | 1.5 | 0.43 | -3.0 | 2.9 | i | ·
O=C1NC(=S)N/C1=C\c1ccc(N2CCOCC2)cc1 | 1.9 | 1.14 | -3.2 | 1.7 | i | ·
CC1(C)NC(=O)N(CCCCOc2ccccc2[N+](=O)[O-])C1=O | 11.4* | -0.01 | -1.0 | 3.6 | i | 2.2
COCCN1C(=O)C(=O)/C(=C(/O)c2cccc(S(=O)(=O)N(C)C)c2)C12C(=O)N(C)c1ccccc12 (stereo not given) | -4.6 | 0.25 | · | 2.7 | i | ·
Cn1c(=O)c2c(ncn2CCCc2ccccc2)n(C)c1=O | 11.6* | -0.73 | -7.3 | 5.3 | i | 1.6
O=C(Cn1c(-c2cncs2)nc2ccccc21)NCCc1ccccc1 | 1.4 | 0.71 | -1.0 | 7.0 | i | ·
